Laboratory results as given in ChEMBL document CHEMBL1126902, “Synthesis, chemical reactivity, and antitumor evaluation of congeners of carmethizole hydrochloride, an experimental "acylated vinylogous carbinolamine" tumor inhibitor” (J Med Chem, 1993).

Assays:
P388 [1] = experiment: Percent increase in life span of dying mice tested in vivo at 11.8 mg/kg against ip implanted P388 Leukemia in mice; type: functional; settings: Mus musculus, route intraperitoneal
Outline: (§1)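 Portage-CD2F1 female mice inoculated ip with ascitic fluid carrying ca. 5.2×10^6 P388 leukemia cells. Drug given ip daily on days 1-5, starting 24 h after inoculation, dosed by average body weight. %ILS is from the median day of death of dying mice versus controls.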

[2] = Change in tumor cell population in ip implanted LOX amelanotic melanoma in mice after administration of compound at 188 mg/kg; type: functional, Mus musculus; settings: route intraperitoneal
Outline: (§2)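 Female CD2F1 mice were implanted ip with ascitic fluid holding ca. 1.7×10^6 LOX cells. Dosing was ip on days 1, 5 and 9, starting 24 h after implantation, by exact body weight, as a solution or suspension in saline plus Tween 80, freshly prepared daily. KE is the net log change in viable tumor cells from start to end of treatment. Bracketed KE assumes Poisson survival, with 60-day survivors tumor-free.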

[3] = Change in tumor cell population in ip implanted LOX amelanotic melanoma in mice after administration of compound at 23.5 mg/kg; type: functional, Mus musculus; settings: route intraperitoneal; outline: as §2
[4] = Concentration required to inhibit tumor growth in […], human breast adenocarcinoma cell line; type: functional
Outline: (§3)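 Cells grown in RPMI 1640 with 5% fetal calf serum, 5% NuSerum IV and 20 mM HEPES, seeded and allowed to adhere overnight. Compound dissolved in RPMI-1640 plus HEPES and tested over a 5 log range (10 concentrations) for 72 h. Read-out by sulforhodamine B assay. Median-effect dose derived by nonlinear regression of the concentration-effect curve.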

P388 [5] = experiment: Change in tumor cell population in ip implanted P388 Leukemia in mice after administration of compound at 23.5 mg/kg; type: functional, Mus musculus; settings: route intraperitoneal
Outline: (§4)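 Female Portage-CD2F1 mice were inoculated ip with ascitic fluid holding ca. 5.2×10^6 P388 cells. Dosing was ip on days 1-5, starting 24 h after inoculation, by average body weight, as a solution or suspension in saline plus Tween 80. KE is the net log change in viable tumor cell population from start to end of the treatment period.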

HT-29 = experiment: Concentration required to inhibit tumor growth in HT29, human colon adenocarcinoma cell line; type: functional, cell-based; settings: Homo sapiens, HT-29; outline: as §3
[6] = Change in tumor cell population in ip implanted LOX amelanotic melanoma in mice after administration of compound at 47 mg/kg; type: functional, Mus musculus; settings: route intraperitoneal; outline: as §2
[7] = Percent increase in life span of dying mice tested in vivo at 188 mg/kg against ip implanted LOX amelanotic melanoma in mice (60-day survivors); type: functional; settings: Mus musculus, 1440 h, route intraperitoneal
Outline: (§5)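 Female CD2F1 mice implanted ip with ascitic fluid carrying ca. 1.7×10^6 LOX amelanotic melanoma cells. Drug given ip on days 1, 5 and 9, starting 24 h after implant, dosed by exact body weight; solutions or suspensions made fresh daily. %ILS is from the median day of death of dying mice versus controls, excluding 60-day survivors.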

P388 [8] = experiment: Percent increase in life span of dying mice tested in vivo at 23.5 mg/kg against ip implanted P388 Leukemia in mice; type: functional; settings: Mus musculus, route intraperitoneal; outline: as §1
[9] = Concentration required to inhibit tumor growth in PSN-1, human pancreatic carcinoma cell line; type: functional
Outline: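 PSN-1 pancreatic carcinoma cells exposed to compound dissolved in RPMI-1640 plus HEPES at its maximum soluble concentration for 72 h. Read-out by sulforhodamine B colorimetric assay.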

P388 [10] = experiment: Percent increase in life span of dying mice tested in vivo at 47 mg/kg against ip implanted P388 Leukemia in mice; type: functional; settings: Mus musculus, route intraperitoneal; outline: as §1
A549 = experiment: Concentration required to inhibit tumor growth in A549, human lung carcinoma (NSCLC) cell line; type: functional, cell-based; outline: as §3
P388 [11] = experiment: Change in tumor cell population in ip implanted P388 Leukemia in mice after administration of compound at 11.8 mg/kg; type: functional, Mus musculus; settings: route intraperitoneal; outline: as §4
P388 [12] = experiment: Percent increase in life span of dying mice tested in vivo at 94 mg/kg against ip implanted P388 Leukemia in mice; type: functional; settings: Mus musculus, route intraperitoneal
Outline: (§6)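 Portage-CD2F1 female mice were inoculated ip with ascitic fluid containing ca. 5.2×10^6 P388 leukemia cells. Drug was given ip daily on days 1-5, starting 24 h after inoculation, and dosed by average body weight. %ILS was calculated from the median day of death of dying mice versus controls.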

[13] = Percent increase in life span of dying mice tested in vivo at 94 mg/kg against ip implanted LOX amelanotic melanoma in mice (60-day survivors); type: functional; settings: Mus musculus, 1440 h, route intraperitoneal
Outline: (§7)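 Nude CD2F1 female mice were implanted ip with ascitic fluid containing ca. 1.7×10^6 LOX amelanotic melanoma cells. Drug was given ip on days 1, 5 and 9, starting 24 h after implantation, and dosed by exact body weight. Solutions or suspensions were made fresh daily in saline plus Tween 80. %ILS was calculated from the median day of death of dying mice versus controls, excluding 60-day survivors.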

[14] = Percent increase in life span of dying mice tested in vivo at 47 mg/kg against ip implanted LOX amelanotic melanoma in mice (60-day survivors); type: functional; settings: Mus musculus, 1440 h, route intraperitoneal; outline: as §5
P388 [15] = experiment: Change in tumor cell population in ip implanted P388 Leukemia in mice after administration of compound at 94 mg/kg; type: functional, Mus musculus; settings: route intraperitoneal
Outline: (§8)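 P388 leukemia: ascitic fluid with ca. 5.2×10^6 cells inoculated ip into Portage-CD₂F₁ female mice. Drug given ip on days 1-5, starting 24 h after inoculation, dosed by average body weight. Vehicle was saline plus Tween 80, as a solution or suspension. KE = net log change in viable tumor cells from start to end of treatment.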

L1210 (Mus musculus) = experiment: Concentration required to inhibit tumor growth in L1210, murine lymphocytic leukemia cell line
[16] = Percent increase in life span of dying mice tested in vivo at 23.5 mg/kg against ip implanted LOX amelanotic melanoma in mice (60-day survivors); type: functional; settings: Mus musculus, 1440 h, route intraperitoneal; outline: as §5
P388 [17] = experiment: Change in tumor cell population in ip implanted P388 Leukemia in mice after administration of compound at 47 mg/kg; type: functional, Mus musculus; settings: route intraperitoneal; outline: as §8
[18] = Change in tumor cell population in ip implanted LOX amelanotic melanoma in mice after administration of compound at 94 mg/kg; type: functional, Mus musculus; settings: route intraperitoneal; outline: as §2
[19] = Change in tumor cell population in ip implanted LOX amelanotic melanoma in mice after administration of compound at 164 mg/kg; type: functional, Mus musculus; settings: route intraperitoneal; outline: as §2
[20] = Percent increase in life span of dying mice tested in vivo at 82 mg/kg against ip implanted LOX amelanotic melanoma in mice (60-day survivors); type: functional; settings: Mus musculus, 1440 h, route intraperitoneal; outline: as §7
P388 [21] = experiment: Change in tumor cell population in ip implanted P388 Leukemia in mice after administration of compound at 164 mg/kg; type: functional, Mus musculus; settings: route intraperitoneal; outline: as §4
[22] = Change in tumor cell population in ip implanted LOX amelanotic melanoma in mice after administration of compound at 41 mg/kg; type: functional, Mus musculus; settings: route intraperitoneal; outline: as §2
P388 [23] = experiment: Percent increase in life span of dying mice tested in vivo at 82 mg/kg against ip implanted P388 Leukemia in mice; type: functional; settings: Mus musculus, route intraperitoneal; outline: as §6
[24] = Percent increase in life span of dying mice tested in vivo at 328 mg/kg against ip implanted LOX amelanotic melanoma in mice (60-day survivors); type: functional; settings: Mus musculus, 1440 h, route intraperitoneal; outline: as §5
P388 [25] = experiment: Percent increase in life span of dying mice tested in vivo at 41 mg/kg against ip implanted P388 Leukemia in mice; type: functional; settings: Mus musculus, route intraperitoneal; outline: as §1
[26] = Percent increase in life span of dying mice tested in vivo at 164 mg/kg against ip implanted LOX amelanotic melanoma in mice (60-day survivors); type: functional; settings: Mus musculus, 1440 h, route intraperitoneal; outline: as §5
P388 [27] = experiment: Change in tumor cell population in ip implanted P388 Leukemia in mice after administration of compound at 82 mg/kg; type: functional, Mus musculus; settings: route intraperitoneal; outline: as §8
P388 [28] = experiment: Change in tumor cell population in ip implanted P388 Leukemia in mice after administration of compound at 41 mg/kg; type: functional, Mus musculus; settings: route intraperitoneal; outline: as §4
[29] = Percent increase in life span of dying mice tested in vivo at 41 mg/kg against ip implanted LOX amelanotic melanoma in mice (60-day survivors); type: functional; settings: Mus musculus, 1440 h, route intraperitoneal; outline: as §5
P388 [30] = experiment: Percent increase in life span of dying mice tested in vivo at 20.5 mg/kg against ip implanted P388 Leukemia in mice; type: functional; settings: Mus musculus, route intraperitoneal; outline: as §1
P388 [31] = experiment: Percent increase in life span of dying mice tested in vivo at 164 mg/kg against ip implanted P388 Leukemia in mice; type: functional; settings: Mus musculus, route intraperitoneal; outline: as §1
Mus musculus = experiment: Change in tumor cell population in ip implanted LOX amelanotic melanoma in mice after administration of compound at 328 mg/kg; toxic; type: functional, organism-based; set-up: dose 328 mg/kg; outline: as §2
[32] = Change in tumor cell population in ip implanted LOX amelanotic melanoma in mice after administration of compound at 82 mg/kg; type: functional, Mus musculus; settings: route intraperitoneal; outline: as §2
P388 [33] = experiment: Change in tumor cell population in ip implanted P388 Leukemia in mice after administration of compound at 20.5 mg/kg; type: functional, Mus musculus; settings: route intraperitoneal; outline: as §4

CCCSc1nc(COC(=O)NC)c(COC(=O)NC)n1C
ILS at 11.8 mg/kg (P388 [1]): 40%
KE [2]: -1.6
KE [3]: 1.3
IC50 [4]: 147 µM
KE (P388 [5]): -0.1
IC50 (HT-29): 108 µM
KE [6]: 0.7
ILS at 188 mg/kg [7]: 76%
ILS at 23.5 mg/kg (P388 [8]): 40%
IC50 [9]: 115 µM
ILS at 47 mg/kg (P388 [10]): 59%
IC50 (A549): 190 µM
KE (P388 [11]): -0.1
ILS at 94 mg/kg (P388 [12]): 84%
ILS at 94 mg/kg [13]: 22%
ILS at 47 mg/kg [14]: 24%
KE (P388 [15]): -3.3
IC50 (L1210 (Mus musculus)): 18 µM
ILS at 23.5 mg/kg [16]: 13%
KE (P388 [17]): -1.5
KE [18]: 0.6

CNC(=O)OCc1nc(SSc2nc(COC(=O)NC)c(COC(=O)NC)n2C)n(C)c1COC(=O)NC
KE [19]: 1.8
ILS at 82 mg/kg [20]: -5%
KE (P388 [21]): 0.9
KE [22]: 1.5
ILS at 82 mg/kg (P388 [23]): 17%
ILS at 328 mg/kg [24]: -69%
ILS at 41 mg/kg (P388 [25]): 20%
ILS at 164 mg/kg [26]: -5%
KE (P388 [27]): 1.3
KE (P388 [28]): 1.3
ILS at 41 mg/kg [29]: 3%
ILS at 20.5 mg/kg (P388 [30]): 17%
ILS at 164 mg/kg (P388 [31]): 26%
KE (Mus musculus): Toxic
KE [32]: 1.8
KE (P388 [33]): 1.3
